Laboratory results reported in ChEMBL document CHEMBL1123191, “Allergenic alpha-methylene-gamma-butyrolactones. Study of the capacity of beta-acetoxy- and beta-hydroxy-alpha-methylene-gamma-butyrolactones to induce allergic contact dermatitis in guinea pigs” (1986).

Assays:
[1] = species: Cavia porcellus; test: Compound was measured for open epicutaneous test on sensitized guinea pig after sensitization of compound (Acetic acid 4-methylene-5-oxo-tetrahydro-furan-3-yl ester); assay type: functional
Procedure, shortened: (§1)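 Female Albino Himalayan spotted guinea pigs (300-500 g) sensitized by FCAT: hapten emulsified in Freund's complete adjuvant, 0.1 mL intradermal in shaved nuchal region, three injections on alternate days. After 2-week rest, 25 μL of 2% lactone in CH2Cl2 (others at same molar concentration) applied to 2-cm² area of shaved flank. Read at 24 h, scale 0-3.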

[2] = species: Cavia porcellus; test: Compound was measured for open epicutaneous test on sensitized guinea pig after sensitization of compound itself; assay type: functional; procedure, shortened: as §1
[3] = species: Cavia porcellus; test: Compound was measured for open epicutaneous test on sensitized guinea pig after sensitization of compound (Acetic acid 3-methylene-2-oxo-1-oxa-spiro[4.5]dec-4-yl ester); assay type: functional; procedure, shortened: as §1
[4] = species: Cavia porcellus; test: Compound was measured for open epicutaneous test on sensitized guinea pig after sensitization of compound (3-Methylene-1-oxa-spiro[4.5]decan-2-one); assay type: functional; procedure, shortened: as §1
[5] = species: Cavia porcellus; test: Compound was measured for open epicutaneous test on sensitized guinea pig after sensitization of compound (4-Hydroxy-3-methylene-1-oxa-spiro[4.5]decan-2-one); assay type: functional; procedure, shortened: as §1
[6] = species: Cavia porcellus; test: Compound was measured for open epicutaneous test on sensitized guinea pig after sensitization of compound (4-Hydroxy-3-methylene-dihydro-furan-2-one); assay type: functional; procedure, shortened: as §1
[7] = species: Cavia porcellus; test: Compound was measured for open epicutaneous test on sensitized guinea pig after sensitization of compound (4-Hydroxy-3-methylene-dihydro-furan-2-one) average skin reaction; assay type: functional; procedure, shortened: as §1
[8] = species: Cavia porcellus; test: Compound was measured for open epicutaneous test on sensitized guinea pig after sensitization of compound (3-Methylene-1-oxa-spiro[4.5]decan-2-one) average skin reaction.; assay type: functional; procedure, shortened: as §1
[9] = species: Cavia porcellus; test: Compound was measured for open epicutaneous test on sensitized guinea pig after sensitization of compound (Acetic acid 4-methylene-5-oxo-tetrahydro-furan-3-yl ester) average skin reaction; assay type: functional; procedure, shortened: as §1
[10] = species: Cavia porcellus; test: Compound was measured for open epicutaneous test on sensitized guinea pig after sensitization of compound 1a
[11] = species: Cavia porcellus; test: Compound was measured for open epicutaneous test on sensitized guinea pig after sensitization of compound (4-Hydroxy-3-methylene-1-oxa-spiro[4.5]decan-2-one). average skin reaction.; assay type: functional; procedure, shortened: as §1

SMILES | Sensitized animals [1] | Sensitized animals [2] | Sensitized animals [3] | Sensitized animals [4] | Sensitized animals [5] | Sensitized animals [6] | Average skin reaction [7] | Average skin reaction [8] | Average skin reaction [3] | Average skin reaction [9] | Average skin reaction [10] | Average skin reaction [11]
C=C1C(=O)OC[C@@H]1O | 6 | 6 | 0 | 0 | 0 | 6 |  |  |  |  |  | 
C=C1C(=O)OC2(CCCCC2)[C@@H]1OC(C)=O | 0 | 6 | 6 | 6 | 6 | 0 | 0 | 1.7 | 3 | 0 | 0 | 1.8
C=C1C(=O)OC2(CCCCC2)[C@@H]1O | 0 | 0 | 6 | 6 | 6 | 0 | 0 | 0.4 | 0.5 | 0 | 0 | 0.7
C=C1C(=O)OC[C@@H]1OC(C)=O | 6 | 6 | 0 | 0 | 0 | 4 | 0.3 | 0 | 0 | 0.8 | 0.4 | 0
C=C1CC2(CCCCC2)OC1=O | 0 | 0 | 6 | 6 | 6 | 0 | 0 | 1.2 | 0.8 | 0 | 0 | 1.7
C=C1CCOC1=O [TULIPALINE A] | 6 | 6 | 0 | 0 | 0 | 6 | 1.1 | 0 | 0 | 1.1 | 2 | 0
